In ChEMBL document CHEMBL1123465, “Buspirone analogues. 2. Structure-activity relationships of aromatic imide derivatives” (J Med Chem, 1986):
pIC50: −log10 of the molar value. Calls of active or inactive are those of the source. The calls are words filed in the database; no cut-off is given here.

What was measured:
[1] = organism: Rattus norvegicus; experiment: Inhibition of induced serotonin syndrome; IA=Inactive; format: functional, organism-based
[2] = system: Rattus norvegicus; experiment: Effective oral dose that produce reversal of trifluoperazine-induced catalepsy in rat; format: functional
[3] = organism: Rattus norvegicus; experiment: Inhibition of dorsal raphe neuron firing; format: functional
[4] = organism: Rattus norvegicus; experiment: Maximum effective dose that causes vogel anticonflict effect when given through oral route; format: functional; settings: read-out: MED
How it was run: (§1)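 Reverse day-night cycled rats were water deprived 24 h, bottle trained for 15 min, then deprived a further 23.5 h. Compound was given orally before testing, and licks were counted, with brief grid shocks after a set lick number. Activity meant more licking than controls (Student's t test, p < 0.05). Maximum dose examined was 20 mg/kg.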

[5] = target: D(2) dopamine receptor (Rattus norvegicus, UniProt P61169); experiment: Binding affinity at Dopamine receptor D2 in rat corpus striatum by displacing [3H]-spiperone.; format: tissue-based
Chain of D(2) dopamine receptor (P61169 whole entry): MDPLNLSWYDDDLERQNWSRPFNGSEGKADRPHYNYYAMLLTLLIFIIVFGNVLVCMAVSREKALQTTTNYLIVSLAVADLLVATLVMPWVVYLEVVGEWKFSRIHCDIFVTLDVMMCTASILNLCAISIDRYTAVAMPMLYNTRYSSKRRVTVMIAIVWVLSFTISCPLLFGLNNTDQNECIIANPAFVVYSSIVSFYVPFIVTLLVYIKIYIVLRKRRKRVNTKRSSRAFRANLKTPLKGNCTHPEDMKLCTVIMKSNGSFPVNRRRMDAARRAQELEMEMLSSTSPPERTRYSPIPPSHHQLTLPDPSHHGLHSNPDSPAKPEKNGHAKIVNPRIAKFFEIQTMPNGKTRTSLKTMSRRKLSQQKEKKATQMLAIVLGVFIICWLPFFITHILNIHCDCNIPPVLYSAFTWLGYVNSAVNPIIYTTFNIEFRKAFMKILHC
How it was run: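 Washed membranes from male Sprague-Dawley rat corpora striata were preincubated 10 min at 37 °C in Hepes-KOH pH 7.4 buffer with NaCl, KCl, CaCl2, MgCl2, ascorbic acid and 10 μM pargyline. 20-50 μg protein was incubated with 100 pM [3H]spiperone for 15 min at 37 °C, in duplicate. Nonspecific binding was defined with 10 μM D-(+)-butaclamol. IC50 came from log-probit linear regression over 3-5 concentrations.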

[6] = system: Rattus norvegicus; experiment: Effective oral dose that conditioned avoidance response in rat; format: functional
How it was run: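 On day 10, trained rats (groups of 5-10) were given drug or vehicle by oral gavage and tested at the time of maximal activity. Responses over 30 min (11 trials at 3-min intervals) were pooled across dose levels to calculate the dose suppressing avoidance in 50% of animals (ED50).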

[7] = organism: Rattus norvegicus; experiment: Maximum effective dose that causes vogel anticonflict effect when given through oral route; IA=Inactive; format: functional, organism-based; how it was run: as §1
[8] = system: Rattus norvegicus; experiment: Inhibition of dorsal raphe neuron firing when given iv; format: functional
[9] = system: Rattus norvegicus; experiment: Induction of serotonin syndrome when given po

Structure (SMILES) | ED50 [1] | ED50 [2] [mg/kg] | ED50 [3] [mg/kg] | minimal effective dose [4] [mg/kg] | pIC50 [5] | ED50 [6] [mg/kg] | MED [7] | ED50 [8] [mg/kg] | ED50 [9] [mg/kg]
Cl.O=C1CC2(CCCC2)CC(=O)N1CCCCN1CCN(c2ncccn2)CC1 [BUSPIRONE HYDROCHLORIDE] | inactive | 3.6 | 0.01 | 1 | – | – | – | – | –
O=C1c2c(Cl)c(Cl)c(Cl)c(Cl)c2C(=O)N1CCCCN1CCN(c2ncccn2)CC1 | – | > 20 | – | – | < 6.00 | > 100 | – | – | –
Cl.O=C1CC2(CCc3ccccc32)C(=O)N1CCCCN1CCN(c2ncccn2)CC1 (stereo not given) | – | 11.5 | – | – | 5.89 | 54 | inactive | – | –
Cl.N#Cc1cccnc1N1CCN(CCCCN2C(=O)CC3(CCCc4ccccc43)C2=O)CC1 (stereo not given) | – | > 20 | – | – | 6.51 | 100 | – | – | –
O=C1c2cc(Cl)c(Cl)cc2C(=O)N1CCCCN1CCN(c2ncccn2)CC1 | – | – | – | – | < 6.00 | > 100 | – | – | –
CSc1nc(N2CCN(CCCCN3C(=O)c4ccccc4C3=O)CC2)ncc1F.Cl | – | > 20 | – | – | < 6.00 | > 100 | – | – | –
O=C1CC(c2ccccc2)(c2ccccc2)C(=O)N1CCCCN1CCN(c2nsc3ccccc23)CC1 | – | > 20 | – | – | 6.64 | > 100 | – | – | –
CC1(c2ccc(F)cc2)CC(=O)N(CCCCN2CCN(c3nsc4ccccc34)CC2)C1=O (stereo not given) | – | > 20 | – | – | 6.92 | 100 | – | – | –
Cl.O=C1CC2(CCc3ccccc3C2)C(=O)N1CCCCN1CCN(c2ncccn2)CC1 (stereo not given) | – | 13 | – | 5 | 6.27 | 58 | – | – | –
Cc1ccc(S(=O)(=O)O)cc1.O=C1CC2(CCCc3ccccc32)C(=O)N1CCCCN1CCN(c2nsc3ccccc23)CC1 (stereo not given) | – | > 20 | – | – | – | > 100 | – | – | –
CC1(c2ccc(F)cc2)CC(=O)N(CCCN2CCN(c3ncccn3)CC2)C1=O (stereo not given) | – | > 20 | – | – | < 6.00 | > 100 | – | – | –
Cl.O=C1C2CC=CCC2C(=O)N1CCCCN1CCN(c2ncccn2)CC1 (stereo not given) | – | – | – | – | < 6.00 | > 100 | – | – | –
N#Cc1cccnc1N1CCN(CCCCN2C(=O)CC(c3ccccc3)(c3ccccc3)C2=O)CC1 | – | > 20 | – | – | < 6.00 | > 100 | – | – | –
CC1(C)CC(=O)N(CCCCN2CCN(c3ncccn3)CC2)C(=O)C1.Cl [GEPIRONE HYDROCHLORIDE] | – | 6.5 | – | 1 | – | 53 | – | 0.025 | 17.1
CC1(c2ccc(F)cc2)CC(=O)N(CCCCN2CCN(c3ncccn3)CC2)C1=O (stereo not given) | – | 11 | – | – | < 6.00 | 56 | inactive | – | –
CC1(c2ccc(F)cc2)CC(=O)N(CCCCN2CCN(c3ncccc3C#N)CC2)C1=O (stereo not given) | – | 20 | – | – | 6.15 | 100 | inactive | – | –
O=C1CC(c2ccccc2)(c2ccccc2)C(=O)N1CCCCN1CCN(c2ncccn2)CC1 | – | > 20 | – | 10 | < 6.00 | > 100 | – | – | –
CC1(c2ccc(F)cc2)CC(=O)N(CCN2CCN(c3ncccn3)CC2)C1=O (stereo not given) | – | > 20 | – | – | < 6.00 | > 100 | – | – | –
O=C1c2ccccc2C(=O)N1CCCCN1CCN(c2ncccn2)CC1 | – | 20 | – | – | < 6.00 | 65 | inactive | – | –
CC1(c2ccccc2)CC(=O)N(CCCCN2CCN(c3ncccn3)CC2)C1=O.Cl (stereo not given) | – | – | – | – | < 6.00 | 60 | – | – | –
Cl.O=C1CC2(CCCc3ccccc32)C(=O)N1CCCCN1CCN(c2ncccn2)CC1 (stereo not given) | – | > 20 | – | – | < 6.00 | 50 | inactive | – | –
Cl.N#Cc1cccnc1N1CCN(CCCCN2C(=O)c3ccc([N+](=O)[O-])cc3C2=O)CC1 | – | > 20 | – | – | < 6.00 | 78 | – | – | –
O=C1c2ccc([N+](=O)[O-])cc2C(=O)N1CCCCN1CCN(c2ncccn2)CC1 | – | > 20 | – | – | < 6.00 | 75 | – | – | –
